T cruzi HTS: blocks T. cruzi growth inside host cells; 22,000 compounds, 4.9% hits; activity score (inhibition), % at 5.01 µM; intracellular Trypanosoma cruzi in host cells, plate reader; in the data active = activity score above about 55%; inconclusive = no clear call, values can overlap the other calls;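 also: parasites and compound incubated about four days before reading; 0% = median of neutral control wells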
A1 apoptosis 2: A1 inhibition read as caspase activation. MEF A1-2A-BIM cells, caspase-Glo luminescence, 3 h; percent of clofoctol response, DMSO zero. caspase activation, % (concentration not given with the values). 24,000 tested, under 10 active; in the data active = caspase activation above about 5.9%; inconclusive = no clear call, values can overlap the other calls; inactive = below about 2.2%
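Material: mouse embryonic fibroblasts co-expressing A1 and BIM (A1-2A-BIM), primed for A1 dependence / Quantity: 2500 cells/well / Buffer or medium: RPMI-1640 growth medium with 10% FBS / Doses: 50 nL compound per well, pinned / Schedule: 3 h compound exposure at 37 °C / Signal: Caspase-Glo luminescence (DEVD substrate) / Measure: Caspase-3/7 activation, seen as rise in luminescence signal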
INS-1E rescue: INS-1E beta cell protection from cytokine death | INS-1E cytokine-induced death, ATP luminescence, 48 h; normalised: neutral wells 0, positive control 100 | protection from cytokine-induced ATP loss, % at 10 µM | 20,000 compounds, 0.1% hits | AID 488910;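 active = mean replicate protection from cytokine-induced ATP loss at least 50% and at least 75% of replicates each reaching 50%; inconclusive = meets only one of the two criteria, mean or replicate share; inactive = fails both the mean and replicate share criteria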
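Assay system: INS-1E rat insulinoma cells. Amount: 8000 cells per well. Medium: phenol-red-free RPMI with 5% fetal bovine serum. Reagent: IL-1β, TNF-α and IFN-γ cytokine mix. Doses: one compound concentration, pin transfer. Schedule: 48 h co-treatment, 10 min post-lysis read. Detection: CellTiter-Glo luminescence measuring cellular ATP.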
* hit, by the source's call; ? = inconclusive; · = no result given. This excerpt belongs to a sample that is enriched for hits.

SMILES	T cruzi HTS	A1 apoptosis 2	INS-1E rescue
C[C@@H]1CN([C@@H](C)CO)C(=O)c2cccc(NC(=O)c3ccc(-c4nccs4)cc3)c2O[C@H]1CN(C)Cc1ccc(Oc2ccccc2)cc1	62*	·	-29
C[C@@H]1CN([C@@H](C)CO)C(=O)c2cccc(NC(=O)Nc3ccc(C(F)(F)F)cc3)c2O[C@@H]1CN(C)Cc1ccc(C(=O)Nc2ccccc2N)cc1	78*	·	-16
C=CC[C@]1(C(=O)NCCCOC)N=C(c2ccc(OCCCO)cc2)O[C@H]1c1ccccc1	·	0	·
C[C@H](CO)N1C[C@H](C)[C@H](CN(C)S(C)(=O)=O)Oc2ncc(C#Cc3ccc(C(F)(F)F)cc3)cc2C1=O	17	0	·
COc1ccc(CN(C)C[C@H]2Oc3ccc(NC(=O)Nc4ccc(C(F)(F)F)cc4)cc3CC(=O)N([C@@H](C)CO)C[C@H]2C)cc1	68*	1	-26
C=CCNC(=O)[C@@H]1[C@H]2C(=O)O[C@H](c3ccccc3)[C@H](c3ccccc3)N2[C@H](c2ccccc2OCCO)[C@@]12C(=O)Nc1ccccc12	·	0	·
COc1ccc(NC(=O)N(C)C[C@H]2OCCCC[C@H](C)Oc3ccc(NC(=O)C4CCCCC4)cc3C(=O)N([C@H](C)CO)C[C@H]2C)cc1	·	0	·
COc1cc2c(cc1OC)CN(C(=O)[C@@H]1[C@H]3C(=O)O[C@H](c4ccccc4)[C@H](c4ccccc4)N3[C@H](c3ccccc3OCCO)[C@@]13C(=O)Nc1ccccc13)CC2	·	0	·
CCn1c2ccccc2c2cc(/C=N/NC(=O)c3ccccn3)ccc21	30	-1	-5
CC(C)(C)OC(=O)NC1(/C=N/NC(=O)CCCCCCC(=O)Nc2ccccc2O)CCCC1	6	·	10
C[C@H]1CN([C@@H](C)CO)C(=O)Cc2cc(NC(=O)C3CCCCC3)ccc2O[C@@H]1CN(C)Cc1ccc(-c2ccccc2)cc1	60*	·	-39
CC(C)(C)/C=N/NC(=O)CCCCCCC(=O)Nc1ccccc1O	-1	0	3
C[C@H](CO)N1C[C@H](C)[C@H](CN(C)C(=O)Nc2ccc(F)cc2)Oc2c(NC(=O)c3ccncc3)cccc2C1=O	81*	·	2
O=C(NO)c1cccc(C(=O)N/N=C/c2cc(Br)cs2)c1	-25	·	10
C[C@@H]1CCCCO[C@@H](CN(C)Cc2ccc(Cl)c(Cl)c2)[C@@H](C)CN([C@@H](C)CO)C(=O)c2cc(NS(=O)(=O)c3ccc(F)cc3)ccc2O1	·	0	·
CN(C)c1ccc(/C=N/NC(=O)CCCCCCC(=O)Nc2ccccc2O)cc1	10	-1	-3
C=CCNC(=O)[C@H]1[C@@H]2C(=O)O[C@@H](c3ccccc3)[C@@H](c3ccccc3)N2[C@@H](c2ccc(OCCO)cc2)[C@]12C(=O)N(C(=O)OCCOC)c1ccc(C#CC3(O)CCCCCC3)cc12	·	1	·
O=C(CCCCCCC(=O)N/N=C/c1cc(F)ccc1O)NO	·	0	·
Cc1ccc(S(=O)(=O)N(C)C[C@H]2Oc3c(NC(=O)c4nc5ccccc5s4)cccc3C(=O)N([C@@H](C)CO)C[C@H]2C)cc1	16	0	-17
C[C@@H]1CN([C@H](C)CO)C(=O)c2cccc(NC(=O)c3ccncc3)c2O[C@H]1CN(C)Cc1ccc(-c2ccccc2)cc1	84*	·	-22
C[C@@H]1CN([C@H](C)CO)C(=O)Cc2cc(N(C)C)ccc2O[C@H]1CN(C)Cc1ccc(C(F)(F)F)cc1	64*	0	20
O=C(CCCCCCC(=O)Nc1ccccc1O)N/N=C/c1ccc(OCc2ccccc2)cc1O	78*	-2	10
COc1ccc(CN(C)C[C@@H]2Oc3ccc(NS(=O)(=O)c4ccc(Cl)cc4)cc3CC(=O)N([C@@H](C)CO)C[C@H]2C)cc1	·	-1	·
C[C@H](CO)N1C[C@H](C)[C@@H](CN(C)Cc2ccc(C(=O)Nc3ccccc3N)cc2)Oc2c(NC(=O)c3cnccn3)cccc2C1=O	75*	0	-5
COc1ccc(S(=O)(=O)N(C)C[C@@H]2Oc3c(NC(=O)NC4CCCCC4)cccc3C(=O)N([C@@H](C)CO)C[C@H]2C)cc1	13	0	6
SMILES	T cruzi HTS	A1 apoptosis 2	INS-1E rescue
O=C1N(Cc2ccccc2)Cc2ccccc2C[C@@]12N=C(c1ccc(OCCCO)cc1)O[C@H]2c1ccccc1	·	0	·
COc1ccc(CN(C)C[C@@H]2Oc3ccc(NS(=O)(=O)c4ccc(C)cc4)cc3CC(=O)N([C@@H](C)CO)C[C@H]2C)cc1	·	-1	·
CC(C)(C)OC(=O)N1CCC[C@H]1/C=N/NC(=O)CCCCCC(=O)Nc1ccccc1O	2	·	-5
COc1ccc(S(=O)(=O)Nc2ccc3c(c2)C(=O)N([C@H](C)CO)C[C@H](C)[C@H](CN(C)C(=O)Nc2ccc(C(F)(F)F)cc2)OCCCC[C@@H](C)O3)cc1	65*	-1	-19
C[C@@H]1CN([C@@H](C)CO)C(=O)c2cccc(NC(=O)CCCCCC(=O)Nc3ccccc3N)c2O[C@H]1CN(C)CC1CCCCC1	74*	·	16
C[C@@H]1CN([C@@H](C)CO)C(=O)Cc2cc(NC(=O)NC3CCCCC3)ccc2O[C@@H]1CN(C)Cc1ccc(Cl)c(Cl)c1	50	·	-59
O=C(N/N=C/c1ccc2c(c1)OCCO2)c1ccccc1O	-14	-9	-18
COC(=O)CCCCCCC(=O)N/N=C/c1ccc(F)c(Oc2ccccc2)c1	6	0	1
COc1ccc(/C=N/NC(=O)CCCCCCC(=O)Nc2ccccc2O)c(O)c1	26	·	-6
C[C@@H]1CN([C@@H](C)CO)C(=O)c2cccc(NC(=O)c3nc4ccccc4s3)c2O[C@@H]1CN(C)S(=O)(=O)c1ccccc1	60*	·	-40
COc1ccc(S(=O)(=O)Nc2ccc3c(c2)CC(=O)N([C@@H](C)CO)C[C@@H](C)[C@H](CN(C)Cc2ccc(C(F)(F)F)cc2)O3)cc1	·	-1	·
O=C(O)CCCCCCC(=O)N/N=C/c1cc(Br)cs1	1	·	10
CC(C)(C)OC(=O)N1CCC[C@H]1/C=N/NC(=O)CCCCCCC(=O)O	-10	·	3
C[C@@H]1CCCCO[C@H](CN(C)Cc2ccccc2)[C@@H](C)CN([C@H](C)CO)C(=O)c2cc(NC(=O)Nc3ccc(C(F)(F)F)cc3)ccc2O1	71*	0	-18
COc1ccc(CN(C)C[C@@H]2Oc3ccc(NC(=O)Nc4ccc(C(F)(F)F)cc4)cc3CC(=O)N([C@H](C)CO)C[C@@H]2C)cc1	·	-1	-89
C[C@@H]1CN([C@H](C)CO)C(=O)Cc2cc(NC(=O)Nc3ccccc3)ccc2O[C@@H]1CN(C)Cc1ccc(C(=O)Nc2ccccc2N)cc1	64*	-1	0
O=C(CCCCC(=O)NN=C1CCCCCC1)NO	3	0	2
C[C@H](CO)N1C[C@H](C)[C@@H](CN(C)Cc2ccc(-c3ccccc3)cc2)Oc2c(NC(=O)C3CC3)cccc2C1=O	69*	·	-53

Screens (PubChem BioAssay)
